Measurements published in ChEMBL document CHEMBL1151801, “Synthesis of new indeno[1,2-e]pyrimido[4,5-b][1,4]diazepine-5,11-diones as potential antitumor agents” (2008).
The source made the active and inactive calls.

Assays:
OVCAR-5 = test: Antitumor activity against human OVCAR5 cells after 48 hrs by SRB assay; format: functional; conditions: OVCAR-5, 48 h
In short: (§1)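 NCI in vitro human tumor cell line screen. Cells were exposed continuously to compound for 48 h at five concentration levels (100, 10, 1.0, 0.1 and 0.01). Growth was estimated by sulforhodamine B protein staining. GI50 is the concentration giving a 50% reduction in net protein increase relative to control cells over the incubation.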

RXF 393 = test: Antitumor activity against human […] cells after 48 hrs by SRB assay; format: functional; conditions: RXF 393, 48 h; in short: as §1
NCI-H460 = test: Antitumor activity against human NCI-H460 cells after 48 hrs by SRB assay; format: functional; conditions: NCI-H460, 48 h; for CC50: read-out: LC50 (the source's name); in short: as §1
[1] = Antitumor activity against human […] cells after 48 hrs by SRB assay; format: functional; in short: as §1
A549 = test: Antitumor activity against human A549 cells after 48 hrs by SRB assay; format: functional; conditions: A549, 48 h; for CC50: read-out: LC50 (the source's name); in short: as §1
SK-MEL-28 = test: Antitumor activity against human SK-MEL-28 cells after 48 hrs by SRB assay; format: functional; conditions: SK-MEL-28, 48 h; in short: as §1
SNB-19 = test: Antitumor activity against human SNB19 cells after 48 hrs by SRB assay; format: functional; conditions: SNB-19, 48 h; in short: as §1
HOP-62 = test: Antitumor activity against human HOP62 cells after 48 hrs by SRB assay; format: functional; conditions: HOP-62, 48 h; for CC50: read-out: LC50 (the source's name); in short: as §1
TK-10 = test: Antitumor activity against human TK10 cells after 48 hrs by SRB assay; format: functional; conditions: TK-10, 48 h
In short: (§2)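 NCI in vitro human tumor cell line screen. Continuous 48 h drug exposure at five concentrations (100, 10, 1.0, 0.1 and 0.01 µM). Cell growth estimated by sulforhodamine B protein staining. GI50 defined as the concentration giving 50% reduction in net protein increase versus control cells over the incubation.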

HCC 2998 = test: Antitumor activity against human HCC2998 cells after 48 hrs by SRB assay; format: functional; conditions: HCC 2998, 48 h; for CC50: read-out: LC50 (the source's name); in short: as §1
PC-3 = test: Antitumor activity against human PC3 cells after 48 hrs by SRB assay; format: functional; conditions: PC-3, 48 h; for CC50: read-out: LC50 (the source's name); in short: as §1
EKVX = test: Antitumor activity against human EKVX cells after 48 hrs by SRB assay; format: functional; conditions: for CC50: read-out: LC50 (the source's name); in short: as §1
SK-MEL-5 = test: Antitumor activity against human SK-MEL-5 cells after 48 hrs by SRB assay; format: functional; conditions: SK-MEL-5, 48 h; in short: as §1
UACC-62 = test: Antitumor activity against human UACC62 cells after 48 hrs by SRB assay; format: functional; conditions: UACC-62, 48 h; in short: as §2
NCI60 = test: Antitumor activity against human NCI60 cells at 1 uM; format: functional, cell-based
Malme-3M = test: Antitumor activity against human MALME-3M cells after 48 hrs by SRB assay; format: functional; in short: as §1
BT-549 = test: Antitumor activity against human BT549 cells after 48 hrs by SRB assay; format: functional; conditions: BT-549, 48 h; for CC50: read-out: LC50 (the source's name); in short: as §1
M14 = test: Antitumor activity against human M14 cells after 48 hrs by SRB assay; format: functional; conditions: M14, 48 h; in short: as §1
SR = test: Antitumor activity against human SR cells after 48 hrs by SRB assay; format: functional; in short: as §1
LOX IMVI = test: Antitumor activity against human LOXIMVI cells after 48 hrs by SRB assay; format: functional; in short: as §1
[2] = read-out: LC50 (the source's name)

Row | Compound | GI50 (NCI-H460) [µM] | CC50 (NCI-H460) [µM] | GI50 [1] [µM] | LC50 [1] [µM] | GI50 (A549) [µM] | CC50 (A549) [µM] | GI50 (HOP-62) [µM] | CC50 (HOP-62) [µM] | GI50 (HCC 2998) [µM] | CC50 (HCC 2998) [µM] | GI50 (PC-3) [µM] | CC50 (PC-3) [µM] | GI50 (EKVX) [µM] | CC50 (EKVX) [µM] | Activity (NCI60) | GI50 (BT-549) [µM] | CC50 (BT-549) [µM] | GI50 (SR) [µM] | LC50 (concentration killing 50% of cells) (SR) [µM] | other results
1 | CSc1nc2c(c(=O)[nH]1)NC1=C(C(=O)c3ccccc31)C(c1ccc(F)cc1)N2 (stereo not drawn) | 5.1 | > 100 | 4.2 | > 100 | 12.6 | > 100 | 11.9 | 95.6 | 12.2 | 76.1 | 7.72 | > 100 | 18.2 | > 100 | Active | 8.5 | > 100 | 6.31 | > 100 | GI50 (OVCAR-5): 17.7 µM; CC50 (OVCAR-5; [2]): 95.6 µM; GI50 (RXF 393): 14.5 µM; CC50 (RXF 393; [2]): 92.8 µM; GI50 (SK-MEL-28): 9.03 µM; CC50 (SK-MEL-28; [2]): > 100 µM; GI50 (SNB-19): 15.9 µM; CC50 (SNB-19; [2]): > 100 µM; GI50 (TK-10): 12.9 µM; CC50 (TK-10; [2]): > 100 µM; GI50 (SK-MEL-5): 6.13 µM; CC50 (SK-MEL-5; [2]): > 100 µM; GI50 (UACC-62): 3.04 µM; CC50 (UACC-62; [2]): > 100 µM; GI50 (Malme-3M): 19.6 µM; CC50 (Malme-3M; [2]): > 100 µM; GI50 (M14): 6.29 µM; CC50 (M14; [2]): > 100 µM; GI50 (LOX IMVI): 8.78 µM; CC50 (LOX IMVI; [2]): 95.2 µM
2 | CSc1nc2c(c(=O)[nH]1)NC1=C(C(=O)c3ccccc31)C(c1ccccc1)N2 (stereo not drawn) | 3.16 | > 100 | 3.01 | > 100 | 6.98 | > 100 | 5.37 | > 100 | 6.75 | > 100 | 3.64 | > 100 | 12.8 | > 100 | Active | 5.35 | > 100 | 1.51 | > 100 | –
